Assay [1] relates to HaCaT. Put plainly: Induction of apoptosis in human HaCaT cells assessed as early phase apoptotic cells at 111.6 uM after 9 hrs by AnnexinV-FITC/propidium iodide based FACS flow cytometry. In kind it is functional. Summed up:
(§1)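 HaCaT cells at 10^6 cells/ml were attached overnight and exposed to vehicle, 111.6, 223.2 or 446 µM for 9 h. Cells were then trypsinized, washed in ice-cold PBS and stained with Annexin V-FITC/PI. FACScan analysis used FL1/FL2, 10,000 events per sample, scatter gating, and quadrants set with single-stain controls. Runs were in triplicate and results are means of two experiments.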
For orientation: Flow cytometry measures light scatter and fluorescence of single cells or particles in a stream.

For assay [2], the system named is HaCaT. As to the kind of experiment: Induction of apoptosis in human HaCaT cells assessed as activation of caspase 3/7 at 56 to 446 uM after 12 hrs. In kind it is functional, cell-based. In a few lines:
(§2)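 HaCaT cells were seeded at 10,000 cells/0.2 ml/well, attached overnight and exposed to compound (56–446 µM) for 12 h. Caspase-3/7 activity was measured with the Apo-ONE homogeneous kit, fluorescence 499/521 nm, in triplicate, with medium-only background wells. MTT viability was run in parallel. Results are means of two experiments, t-test against control.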

A short description of assay [3]: Antioxidant activity in bovine brain assessed as inhibition of iron-ascorbate-induced lipid peroxidation by thiobarbituric acid test. In kind it is functional, tissue-based, Bos taurus. In a few lines:
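Hit compounds were tested for inhibition of lipid peroxidation by the thiobarbituric acid (TBA) assay. Propyl gallate served as the standardizing positive control, tested at 100 µM.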

Assay [4] deals with HaCaT. As to the kind of experiment: Induction of apoptosis in human HaCaT cells after 12 hrs by electron microscopy. Format: functional, cell-based.
A short description of assay [5]: Growth inhibition of HPV-16 transformed human CCD-1106 cells after 72 hrs by MTT assay. Format: functional. To be noted: CCD-1106, 72 h. Summed up: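 Cells were seeded at 10,000 cells/well in keratinocyte serum-free medium with L-glutamine, bovine pituitary extract and EGF, at 37 °C under 5% CO2, and attached overnight. Eight drug concentrations were run with six in-plate replicates, DMSO <1%, for 72 h. MTT (0.5 mg/ml) was added for 2 h, formazan was dissolved in 90% isopropanol/10% DMSO and A590 was read. Growth is expressed relative to the untreated control.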

Assay [6] in a line: Growth inhibition of human NHEK cells after 72 hrs by neutral red uptake assay. In kind it is functional. In a few lines: (§3)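 Neutral red uptake assay over 72 h. Cells were seeded at 10,000 cells/well and attached overnight, then exposed to eight concentrations with six replicates (DMSO <1%). CCD-1106 were grown in keratinocyte SFM with supplements. HaCaT were grown in DMEM with 10% FBS and 2 mM L-glutamine. NHEK (pooled adult) were grown in keratinocyte growth medium with supplement. Values are means, n = 6, against the untreated control.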

The test system of assay [7] is HaCaT. As to the kind of experiment: Induction of apoptosis in human HaCaT cells assessed as early phase apoptotic cells at 223.2 uM after 9 hrs by AnnexinV-FITC/propidium iodide based FACS flow cytometry. Format: functional. In a few lines:
as §1

Assay [8] has as its system HaCaT. As to the kind of experiment: Induction of apoptosis in human HaCaT cells assessed as early phase apoptotic cells at 446 uM after 9 hrs by AnnexinV-FITC/propidium iodide based FACS flow cytometry. In kind it is functional. Summed up:
as §1

The next assay has as its system THP-1. Put plainly: Growth inhibition of human THP1 cells after 72 hrs by Cell Titer 96 aqueous one solution assay. Format: functional. In a few lines: (§4)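 Cells were grown in RPMI with 10% FBS, 2 mM L-glutamine and penicillin/streptomycin. They were seeded at 10,000 cells/well in round-bottom plates and exposed to compounds for 72 h (eight concentrations, six replicates). Cell Titer 96 AQueous One reagent was then added for 3 h at 37 °C and absorbance was read at 492 nm. Values are means, n = 6.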

The subject of assay [9] is HaCaT. Put plainly: Cytotoxicity against human HaCaT cells assessed as LDH release after 24 hrs by CYTOX-96 assay. Format: functional. To be noted: read-out: LD50 (the source's name). In a few lines: (§5)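 LDH release was read with the CytoTox 96 kit following the kit protocol after 6 or 24 h drug exposure. Cells were seeded at 10,000/well and attached overnight. Eight concentrations were run with six in-plate replicates; DMSO was <1% in all wells, with medium-only blanks. LD₅₀ is reported as mean ± S.E.M., n = 6. CCD-1106 were grown in supplemented keratinocyte SFM; HaCaT in DMEM/10% FBS.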
A general note: Release of lactate dehydrogenase indicates damage to the cell membrane.

The test system of assay [10] is HaCaT. Put plainly: Cytotoxicity against human HaCaT cells assessed as LDH release after 6 hrs by CYTOX-96 assay. Format: functional. To be noted: read-out: LD50 (the source's name). In a few lines: as §5
In assay [11] the test system is HaCaT. As to the kind of experiment: Cytotoxicity against human HaCaT cells assessed as cell viability after 6 hrs by MTT assay. In kind it is functional. The following applies: read-out: LD50 (the source's name). Summed up:
(§6)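 Cells were plated at 10,000/well, attached overnight, and exposed 6 or 24 h to eight drug concentrations with six in-plate replicates (DMSO <1%). MTT (0.5 mg/ml in PBS) was added for 2 h at 37 °C, then dissolved in 90% isopropanol/10% DMSO, and A590 was read. Values were corrected against untreated controls. LD₅₀ is reported as mean ± S.E.M., n = 3.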
(Tetrazolium assays rely on reduction of a dye to a coloured formazan, in cell work by metabolically active cells.)

In assay [12] the test system is HaCaT. Put plainly: Induction of apoptosis in human HaCaT cells assessed as late phase apoptotic/necrotic cells at 446 uM after 9 hrs by AnnexinV-FITC/propidium iodide based FACS flow cytometry. In kind it is functional. Summed up:
as §1

Assay [13] is described as follows: Cytotoxicity against HPV-16 transformed human CCD-1106 cells assessed as cell viability after 24 hrs by MTT assay. In kind it is functional. The following applies: CCD-1106, 24 h, read-out: LD50 (the source's name). Summed up: as §6
Assay [14] in a line: Cytotoxicity against HPV-16 transformed human CCD-1106 cells assessed as LDH release after 6 hrs by CYTOX-96 assay. In kind it is functional. The following applies: CCD-1106, 6 h, read-out: LD50 (the source's name). Summed up:
as §5

A further assay has as its system U-937. Put plainly: Growth inhibition of human U937 cells after 72 hrs by Cell Titer 96 aqueous one solution assay. Format: functional. Summed up: as §4
In assay [15] the target is Epidermal growth factor receptor (Homo sapiens) (UniProt P00533). Put plainly: Inhibition of phosphorylated EGFR dimerization in HPV-16 transformed human CCD-1106 cells at 126.7 uM after 30 mins by densitometric analysis. Format: cell-based. In a few lines:
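CCD-1106 cells were exposed to compounds for 30 min at 37 °C, then stimulated with EGF 50 ng/mL for 10 min. They were cross-linked with 2 mM BS3 for 30 min at room temperature and quenched with Tris (pH 7.5). Lysates were run on SDS-PAGE and immunoblotted for phospho-EGFR (Tyr1173) and total EGFR. The ~340 kDa dimer band was quantified by densitometry against the no-inhibitor control.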

Assay [16] shares this target. Put plainly: Inhibition of EGFR-mediated ERK2 phosphorylation in HPV-16 transformed human CCD-1106 cells at 116.8 uM after 30 mins by densitometric analysis. Format: cell-based. In a few lines:
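CCD-1106 cells were treated with compound for 30 min at 37 °C, then stimulated with EGF. Lysates were separated by SDS-PAGE, blotted to nitrocellulose and blocked in 3% BSA/NaTT. Blots were probed with p-ERK (E-4) or p-p38 (D-8) antibodies, detected by ECL and quantified by densitometry.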

Assay [17] relates to HaCaT. As to the kind of experiment: Induction of apoptosis in human HaCaT cells assessed as activation of caspase 3/7 at 55.8 uM after 12 hrs. Format: functional, cell-based. Summed up: as §2
Assay [18] in a line: Growth inhibition of HPV-16 transformed human CCD-1106 cells after 72 hrs by neutral red uptake assay. The following applies: CCD-1106, 72 h. In kind it is functional. Summed up: as §3
Assay [19] is described as follows: Cytotoxicity against HPV-16 transformed human CCD-1106 cells assessed as LDH release after 24 hrs by CYTOX-96 assay. Format: functional. The following applies: CCD-1106, 24 h, read-out: LD50 (the source's name). Summed up: as §5

The structures appear in SMILES notation. Active and inactive are the calls of the source. The rule behind the calls is not given here.

Chain of Epidermal growth factor receptor (Homo sapiens) (P00533 whole entry): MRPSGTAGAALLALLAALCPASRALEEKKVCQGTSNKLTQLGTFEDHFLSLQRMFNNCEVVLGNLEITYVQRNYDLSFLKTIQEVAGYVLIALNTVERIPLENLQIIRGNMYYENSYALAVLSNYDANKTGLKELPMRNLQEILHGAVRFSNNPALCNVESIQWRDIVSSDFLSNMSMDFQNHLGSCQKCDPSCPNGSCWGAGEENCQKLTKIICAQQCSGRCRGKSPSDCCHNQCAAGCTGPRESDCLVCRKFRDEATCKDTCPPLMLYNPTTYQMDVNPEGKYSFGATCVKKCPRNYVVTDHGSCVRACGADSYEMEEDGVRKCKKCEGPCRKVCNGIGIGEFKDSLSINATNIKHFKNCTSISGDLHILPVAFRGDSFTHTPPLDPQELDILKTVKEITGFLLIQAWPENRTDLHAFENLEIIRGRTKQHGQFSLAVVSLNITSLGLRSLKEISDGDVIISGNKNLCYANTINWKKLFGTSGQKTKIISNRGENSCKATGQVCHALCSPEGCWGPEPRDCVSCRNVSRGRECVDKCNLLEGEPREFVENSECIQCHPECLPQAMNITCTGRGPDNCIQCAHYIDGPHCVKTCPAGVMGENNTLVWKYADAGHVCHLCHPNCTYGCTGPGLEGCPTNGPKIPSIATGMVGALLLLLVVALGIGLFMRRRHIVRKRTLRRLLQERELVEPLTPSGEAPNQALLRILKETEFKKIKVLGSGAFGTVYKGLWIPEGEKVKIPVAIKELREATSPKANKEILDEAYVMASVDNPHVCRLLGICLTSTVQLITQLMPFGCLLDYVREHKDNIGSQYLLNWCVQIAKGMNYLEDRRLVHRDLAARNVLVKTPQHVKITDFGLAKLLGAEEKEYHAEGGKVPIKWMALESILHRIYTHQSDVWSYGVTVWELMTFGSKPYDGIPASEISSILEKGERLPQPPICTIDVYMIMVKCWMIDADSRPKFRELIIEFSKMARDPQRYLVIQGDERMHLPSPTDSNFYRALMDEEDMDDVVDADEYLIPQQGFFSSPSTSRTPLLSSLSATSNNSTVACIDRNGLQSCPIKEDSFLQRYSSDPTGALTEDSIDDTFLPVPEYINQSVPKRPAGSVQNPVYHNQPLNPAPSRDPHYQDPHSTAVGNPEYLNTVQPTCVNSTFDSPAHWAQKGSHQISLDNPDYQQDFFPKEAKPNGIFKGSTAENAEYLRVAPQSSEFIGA

With `CCOc1cc(/C=N\Nc2nc3c(c(=O)n(C)c(=O)n3C)n2Cc2ccccc2)ccc1O`, the Activity in the assay with HaCaT [1] is 12%; in the assay with HaCaT [7] it was 17%; with HaCaT [8] it was 24%; in the assay on HaCaT [12] it was 15%. In addition, the outcome with HaCaT [2], in the assay on HaCaT [4] and in the assay with HaCaT [17] was Active. The IC50 (in general, the concentration that inhibits the measured activity by half) in assay [3] was found to be 8 µM. The GI50 in [5] (read-out: GI50) is 2.69 µM; in assay [5] (read-out: pGI50 (converted)), 2.69 µM; in assay [6] it was 54 µM; in the assay on THP-1 (THP-1, 72 h), 36 µM; with U-937 (U-937, 72 h) it was 46 µM; in [18], 9 µM. For the same molecule, the “growth inhibition (GI)” value with THP-1 and with U-937 was “Dose-dependent effect” throughout. Besides, the CC50 in the assay on HaCaT [9] is 446 µM; with HaCaT [10] it was 446 µM; with HaCaT [11], 440 µM; in [13], 112 µM; in assay [14], more than 446 µM; in assay [19], more than 446 µM. Moreover, the inhibition – broadly, the percentage by which the read-out fell short of the control – was 37% in assay [15] and 33% in [16].

The values are drawn from ChEMBL document CHEMBL2146365, “Design and synthesis of EGFR dimerization inhibitors and evaluation of their potential in the treatment of psoriasis” (Bioorg Med Chem, 2012).
